Reference: ChEMBL document CHEMBL1136006, “New PET imaging agent for the serotonin transporter: [(18)F]ACF (2-[(2-amino-4-chloro-5-fluorophenyl)thio]-N,N-dimethyl-benzenmethanamine)” (J Med Chem, 2002)

Experiments:
[1] = target: Sodium-dependent noradrenaline transporter (Homo sapiens, UniProt P23975); assay: In vitro binding affinity in LLC-PK1 cells by Norepinephrine transporter binding assay by using [125I]-IPT as a radioligand; type: cell-based
How it was run: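 LLC-PK1 cell membrane homogenates overexpressing DAT or NET. Incubated with 0.4 nM [125I]IPT and 8–10 competitor concentrations (10^-10 to 10^-5 M) in 50 mM Tris-HCl pH 7.4, 120 mM NaCl, 0.1% BSA for 1 h at room temperature. Nonspecific binding defined with 10 μM CFT. Filtered, gamma-counted, nonlinear regression. Mean ± SEM of three determinations in duplicate.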

Rattus norvegicus [2] = species: Rattus norvegicus; assay: Organ distribution of [18F]-ACF radiolabeled compound in rat bone after 30 min; type: ADME, organism-based, Bone element; conditions: in vivo, 0.5 h
How it was run: (§1)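 Under ether anesthesia, 30 μCi no-carrier-added tracer in 0.2 mL saline injected into the femoral vein. Rats killed by cardiac excision at the stated time. Organs were removed, weighed and counted; % dose/organ was calculated against counts of a 1% initial-dose standard. Three rats per time, average ± SD.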

Rattus norvegicus [3] = species: Rattus norvegicus; assay: Ratio of regional brain distribution of [18F]-ACF radiolabeled compound in rat hypothalamus to that of cerebellum after 30 min; type: ADME, organism-based; conditions: in vivo, 0.5 h
How it was run: (§2)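 Rats (three per group) under ether anesthesia got 30 μCi tracer in 0.2 mL saline into the femoral vein and were killed by cardiac excision at the stated time. Cortex, striatum, hippocampus, cerebellum, hypothalamus and the rest of brain were dissected, weighed and gamma counted. %dose/g was taken against counts of a diluted initial dose. Regional ratios are each region's %dose/g over cerebellum's. Mean ± SD.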

Rattus norvegicus [4] = assay: Ratio of effect of pretreatment with nisoxatine with a dose of 2 mg/kg (i.v.) on specific binding of [18F]ACF in rat brain hypothalamus to that of cerebellum; type: ADME, organism-based; parameters: dose 2 mg/kg, route intravenous; conditions: in vivo, iv
How it was run: (§3)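 Rats (three per point) pretreated iv with competing drug at 2 mg/kg or saline (control) 5 min before iv [18F]ACF (50 μCi). At 1 h post tracer, brain regions (cortex, striatum, hippocampus, cerebellum, hypothalamus, remainder) dissected, weighed, counted as % dose/g and expressed as ratio to cerebellum. Average ± SD; ANOVA with Dunnett's test vs saline controls, p < 0.05.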

Rattus norvegicus [5] = species: Rattus norvegicus; assay: Ratio of regional brain distribution of [18F]ACF radiolabeled compound in rat cerebellum to that of cerebellum after 30 min; type: ADME, organism-based; conditions: in vivo, 0.5 h; how it was run: as §2
Rattus norvegicus [6] = species: Rattus norvegicus; assay: Organ distribution of [18F]ACF radiolabeled compound in rat blood after 120 min; type: ADME, organism-based; conditions: in vivo, 2 h
How it was run: (§4)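 Rats, three per time point, under ether anesthesia; 30 μCi tracer in 0.2 mL saline injected into femoral vein. Sacrificed by cardiac excision under ether at 2, 30, 60, 120 or 240 min. Organs removed, weighed and counted; % dose/organ calculated against counts of 1% of initial dose counted at the same time. Average of three rats ± SD.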

Rattus norvegicus [7] = species: Rattus norvegicus; assay: Organ distribution of [18F]-ACF radiolabeled compound in rat liver after 120 min; type: ADME, organism-based; conditions: in vivo, 2 h; how it was run: as §1
Rattus norvegicus [8] = species: Rattus norvegicus; assay: Organ distribution of [18F]-ACF radiolabeled compound in rat brain after 60 min; type: ADME, organism-based; conditions: in vivo, 1 h; how it was run: as §1
Rattus norvegicus [9] = species: Rattus norvegicus; assay: Ratio of regional brain distribution of [18F]-ACF radiolabeled compound in rat cerebellum to that of cerebellum after 120 min; type: ADME, organism-based; conditions: in vivo, 2 h
How it was run: (§5)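 Rats, three per time point, given 30 μCi tracer in 0.2 mL saline into femoral vein under ether anesthesia; killed at 2, 30, 60, 120 or 240 min. Cortex, striatum, hippocampus, cerebellum, hypothalamus and rest of brain dissected, weighed, counted; % dose/g against diluted initial dose, then each region divided by cerebellum. Average of three rats ± SD.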

Rattus norvegicus [10] = assay: Effect of pretreatment with methylphenidate with a dose of 2 mg/kg (i.v.) on specific binding of [18F]ACF in rat brain blood; type: ADME, organism-based; parameters: dose 2 mg/kg, route intravenous; conditions: in vivo, iv
How it was run: (§6)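 Rats pretreated iv with drug (2 mg/kg) or saline 5 min before iv [18F]ACF (50 μCi). Sacrificed 1 h after tracer. Brain regions were dissected, weighed and counted, and % dose/g was calculated against a diluted initial dose. Drug-treated rats were compared with saline controls by ANOVA/Dunnett's test (p<0.05). Three rats per point, average ± SD.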

Rattus norvegicus [11] = species: Rattus norvegicus; assay: Organ distribution of [18F]ACF radiolabeled compound in rat liver after 2 min; type: ADME, organism-based; conditions: in vivo; how it was run: as §4
Rattus norvegicus [12] = species: Rattus norvegicus; assay: Ratio of regional brain distribution of [18F]ACF radiolabeled compound in rat cortex to that of cerebellum after 2 min; type: ADME, organism-based; conditions: in vivo; how it was run: as §2
Rattus norvegicus [13] = species: Rattus norvegicus; assay: Organ distribution of [18F]-ACF radiolabeled compound in rat spleen after 60 min; type: ADME, organism-based; conditions: in vivo, 1 h; how it was run: as §4
Rattus norvegicus [14] = species: Rattus norvegicus; assay: Organ distribution of [18F]ACF radiolabeled compound in rat bone after 60 min; type: ADME, organism-based, Bone element; conditions: in vivo, 1 h; how it was run: as §4
Rattus norvegicus [15] = species: Rattus norvegicus; assay: Regional brain distribution of [18F]ACF radiolabeled compound in rat cortex after 60 min; type: ADME, organism-based; conditions: in vivo, 1 h; how it was run: as §2
Rattus norvegicus [16] = assay: Ratio of effect of pretreatment with methylphenidate with a dose of 2 mg/kg (i.v.) on specific binding of [18F]ACF in rat brain hippocampus to that of cerebellum; type: ADME, organism-based; parameters: dose 2 mg/kg, route intravenous; conditions: in vivo, iv; how it was run: as §3
Rattus norvegicus [17] = assay: Ratio of effect of pretreatment with nisoxatine with a dose of 2 mg/kg (i.v.) on specific binding of [18F]ACF in rat brain striatum to that of cerebellum; type: ADME, organism-based; parameters: dose 2 mg/kg, route intravenous; conditions: in vivo, iv; how it was run: as §3
Rattus norvegicus [18] = species: Rattus norvegicus; assay: Ratio of regional brain distribution of [18F]ACF radiolabeled compound in rat hippocampus to that of cerebellum after 120 min; type: ADME, organism-based; conditions: in vivo, 2 h; how it was run: as §2
Rattus norvegicus [19] = assay: Ratio of effect of pretreatment with methylphenidate with a dose of 2 mg/kg (i.v.) on specific binding of [18F]ACF in rat brain striatum to that of cerebellum; type: ADME, organism-based; parameters: dose 2 mg/kg, route intravenous; conditions: in vivo, iv; how it was run: as §3
Rattus norvegicus [20] = species: Rattus norvegicus; assay: Regional brain distribution of [18F]ACF radiolabeled compound in rat striatum after 60 min; type: ADME, organism-based; conditions: in vivo, 1 h
How it was run: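 Rats, three per group, under ether anaesthesia, given 30 μCi no-carrier-added tracer in 0.2 mL saline into the femoral vein. They were killed at the stated time by cardiac excision under ether. Striatum and other brain regions were dissected, weighed and counted. %dose/g was calculated against counts of 1% of the injected dose, as mean ± SD of three rats.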

Rattus norvegicus [21] = assay: Effect of pretreatment with nisoxatine with a dose of 2 mg/kg (i.v.) on specific binding of [18F]ACF in rat brain striatum; type: ADME, organism-based; parameters: dose 2 mg/kg, route intravenous; conditions: in vivo, iv; how it was run: as §6
Rattus norvegicus [22] = assay: Effect of pretreatment with methylphenidate with a dose of 2 mg/kg (i.v.) on specific binding of [18F]ACF in rat brain cortex; type: ADME, organism-based; parameters: dose 2 mg/kg, route intravenous; conditions: in vivo, iv; how it was run: as §6
Rattus norvegicus [23] = species: Rattus norvegicus; assay: Organ distribution of [18F]-ACF radiolabeled compound in rat heart after 240 min; type: ADME, organism-based; conditions: in vivo, 4 h; how it was run: as §1
Rattus norvegicus [24] = assay: Effect of pretreatment with methylphenidate with a dose of 2 mg/kg (i.v.) on specific binding of [18F]-ACF in rat brain striatum; type: ADME, organism-based; parameters: dose 2 mg/kg, route intravenous; conditions: in vivo, iv; how it was run: as §6
Rattus norvegicus [25] = assay: Effect of pretreatment with (+)-McN5652 with a dose of 2 mg/kg (i.v.) on specific binding of [18F]ACF in rat brain cortex; type: ADME, organism-based; parameters: dose 2 mg/kg, route intravenous; conditions: in vivo, iv; how it was run: as §6
Rattus norvegicus [26] = species: Rattus norvegicus; assay: Regional brain distribution of [18F]ACF radiolabeled compound in rat cortex after 30 min; type: ADME, organism-based; conditions: in vivo, 0.5 h; how it was run: as §2
Rattus norvegicus [27] = species: Rattus norvegicus; assay: Ratio of regional brain distribution of [18F]-ACF radiolabeled compound in rat cerebellum to that of cerebellum after 2 min; type: ADME, organism-based; conditions: in vivo; how it was run: as §5
Rattus norvegicus [28] = assay: Ratio of effect of pretreatment with nisoxatine with a dose of 2 mg/kg (i.v.) on specific binding of [18F]-ACF in rat brain hippocampus to that of cerebellum; type: ADME, organism-based; parameters: dose 2 mg/kg, route intravenous; conditions: in vivo, iv; how it was run: as §3
Rattus norvegicus [29] = assay: Ratio of effect of pretreatment with nisoxatine with a dose of 2 mg/kg (i.v.) on specific binding of [18F]ACF in rat brain cerebellum to that of cerebellum; type: ADME, organism-based; parameters: dose 2 mg/kg, route intravenous; conditions: in vivo, iv; how it was run: as §3

Sodium-dependent noradrenaline transporter, sequence (P23975 whole entry, looked up): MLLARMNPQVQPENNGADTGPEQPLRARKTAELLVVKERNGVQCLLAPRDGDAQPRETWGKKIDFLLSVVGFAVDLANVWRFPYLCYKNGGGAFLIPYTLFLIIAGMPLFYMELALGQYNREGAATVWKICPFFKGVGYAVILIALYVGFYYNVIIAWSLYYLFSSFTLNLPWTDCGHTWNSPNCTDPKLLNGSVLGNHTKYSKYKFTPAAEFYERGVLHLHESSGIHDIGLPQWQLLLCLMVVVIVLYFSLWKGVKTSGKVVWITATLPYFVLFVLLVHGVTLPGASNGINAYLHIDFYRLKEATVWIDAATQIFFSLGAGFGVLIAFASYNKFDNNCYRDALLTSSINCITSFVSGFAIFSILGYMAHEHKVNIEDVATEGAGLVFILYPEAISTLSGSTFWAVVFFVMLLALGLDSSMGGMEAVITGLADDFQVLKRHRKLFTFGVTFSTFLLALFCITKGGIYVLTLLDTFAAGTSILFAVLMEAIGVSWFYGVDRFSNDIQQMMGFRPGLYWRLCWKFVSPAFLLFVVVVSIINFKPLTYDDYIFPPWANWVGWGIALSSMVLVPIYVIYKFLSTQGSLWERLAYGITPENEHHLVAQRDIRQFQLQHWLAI

Ki [1]: 650 nM | Dose/g (Rattus norvegicus [2]): 0.04 % dose/organ | Ratio (Rattus norvegicus [3]): 2.29 | Ratio (Rattus norvegicus [4]): 2.89 | Ratio (Rattus norvegicus [5]): 1 | Dose/g (Rattus norvegicus [6]): 3.2 % dose/organ | Dose/g (Rattus norvegicus [7]): 5.9 % dose/organ | Dose/g (Rattus norvegicus [8]): 0.69 % dose/organ | Ratio (Rattus norvegicus [9]): 1 | Dose/g (Rattus norvegicus [10]): 0.28% | Dose/g (Rattus norvegicus [11]): 9.41 % dose/organ | Ratio (Rattus norvegicus [12]): 1.84 | Dose/g (Rattus norvegicus [13]): 0.13 % dose/organ | Dose/g (Rattus norvegicus [14]): 0.08 % dose/organ | Dose/g (Rattus norvegicus [15]): 0.33% | Ratio (Rattus norvegicus [16]): 2.5 | Ratio (Rattus norvegicus [17]): 2.5 | Ratio (Rattus norvegicus [18]): 2.67 | Ratio (Rattus norvegicus [19]): 2.75 | Dose/g (Rattus norvegicus [20]): 0.45% | Dose/g (Rattus norvegicus [21]): 0.47% | Dose/g (Rattus norvegicus [22]): 0.35% | Dose/g (Rattus norvegicus [23]): 0.04 % dose/organ | Dose/g (Rattus norvegicus [24]): 0.47% | Dose/g (Rattus norvegicus [25]): 0.24% | Dose/g (Rattus norvegicus [26]): 0.62% | Ratio (Rattus norvegicus [27]): 1 | Ratio (Rattus norvegicus [28]): 2.44 | Ratio (Rattus norvegicus [29]): 1
SMILES: CN(C)Cc1ccccc1Sc1cc(F)c(Cl)cc1N
